Assays:
[1] = tested on: skin allograft (BALB/c donor); experiment: Skin allograft rejection under tacrolimus immunosuppression; assay type: in vivo, C57BL/6 mice; settings: 2 mg/kg I.P.; treated PODs 7, 12 n = 6; untreated POD 7 n = 8
Procedure, shortened: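 Allograft recipients received tacrolimus 2 mg/kg i.p. or saline daily from POD −1 to POD 7, plus doses on PODs 9 and 11. FITC-labelled nanosensors (10 nmol by peptide) were given before transplant (POD −4) and on PODs 7 and 12, followed by 90-min urine collection. Urinary FITC was bead-purified with anti-FITC, converted to percent injected dose, and expressed as fold over pre-transplant; unpaired two-sided t-test.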

murine Granzyme B = target: T1, murine Granzyme B (Mus musculus, UniProt P04187); experiment: In vitro protease cleavage assay of nanosensors with recombinant GzmB; assay type: biochemical
T1 sequence (P04187 21-247): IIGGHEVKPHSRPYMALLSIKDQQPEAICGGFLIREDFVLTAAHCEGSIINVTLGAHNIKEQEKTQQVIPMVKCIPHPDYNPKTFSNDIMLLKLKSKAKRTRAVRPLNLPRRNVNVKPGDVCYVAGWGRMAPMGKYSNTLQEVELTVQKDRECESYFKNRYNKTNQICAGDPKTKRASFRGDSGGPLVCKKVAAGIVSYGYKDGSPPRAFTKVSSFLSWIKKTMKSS
Procedure, shortened: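 Candidate GzmB substrates (6–12-mer, Ile at P4, Asp at P1) were conjugated to iron-oxide nanoparticles. They were incubated with recombinant GzmB in PBS + 1% BSA at 37 °C with fluorescence monitoring. Fluorescence traces were fitted to compare initial cleavage velocities.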

GzmB [2] = target: T2, GzmB (Mus musculus, UniProt P04187); experiment: Tracking of cleaved fragments after in vivo GzmB cleavage; design: species or system C57BL/6 mice; settings: POD 7, VT750-labelled, 10 nmol by peptides, 90 minutes post administration, tissue homogenates
T2 sequence (P04187 21-247): T1 sequence (P04187 21-247)

[3] = tested on: GzmB activity in skin allograft; experiment: Urinary prediction of acute rejection in skin graft mice; assay type: in vivo, C57BL/6 mice; settings: FITC-labelled, 10 nmol by peptides, urine collected for 90 minutes, n = 6
Procedure, shortened: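 This was a paired design in C57BL/6 recipients of BALB/c tail-skin grafts. FITC-labelled nanosensors (10 nmol by peptide) were dosed at POD −4 and at post-transplant days, and mice voided over plates for 90 min. Urinary FITC was captured on anti-FITC magnetic beads and quantified against a free-FITC ladder. Values were volume-normalised to percent injected dose, scaled to pre-transplant mean and variance; one-way ANOVA with Dunnett post-test.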

Immunogenicity study = assay type: in vivo, C57BL/6 mice; settings: 10 nmol I.P., with or without complete Freund's adjuvant, total serum IgG, n = 3
Procedure, shortened: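 On day 0, C57BL/6 mice received a single i.p. dose in one of five arms: free GzmB substrate peptide (10 nmol), nanosensors (10 nmol by peptide), nanosensors plus complete Freund's adjuvant, chicken ovalbumin (100 μg) plus CFA, or saline. Serum came from retro-orbital blood, was spun at 3,500 G for 5 min and stored at −80°C. Total IgG was then quantified by immunoassay.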

[4] = tested on: skin allograft and isograft; assay type: in vivo, C57BL/6 mice; settings: POD 7 (peak), i.v., surface-labeled, mice with both grafts, n = 5
[5] = tested on: membrane attack complex (MAC); experiment: ELISA of membrane attack complex; design: species or system human; settings: serum samples, MicroVue CH50 Eq EIA, after 1 hour, n = 3
Procedure, shortened: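 Human control serum was mixed with activity nanosensors, and complement was triggered with heat-aggregated gamma globulin. Fluorescence was read for 1 h, then supernatants were assayed for membrane attack complex by CH50-equivalent EIA, which is proportional to CH50 U. Data are means ± s.e.m., n = 3, compared by one-way ANOVA with Tukey post-test.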

[6] = Clearance of residual urine fluorescence after a single injection; assay type: in vivo, mice; settings: n = 3
GzmB [7] = target: T2, GzmB; experiment: In vivo GzmB activity imaging with NIR activatable probe; design: species or system C57BL/6 mice; settings: 10 nmol by peptide, organs excised at 24 hours

C=CC[C@@H]1/C=C(\C)C[C@H](C)C[C@H](OC)[C@H]2O[C@@](O)(C(=O)C(=O)N3CCCC[C@H]3C(=O)O[C@H](/C(C)=C/[C@@H]3CC[C@@H](O)[C@H](OC)C3)[C@H](C)[C@@H](O)CC1=O)[C@H](C)C[C@@H]2OC [Tacrolimus]
nanosensor urine signals of treated versus untreated allograft mice [1]: blunted compared to untreated mice

(FITC)AIEFDSGc [activity nanosensors]
activation (fluorescence) in samples that contained recombinant GzmB (murine Granzyme B; saline, plasma or serum samples spiked with GzmB, 6 nM by NP, 300 nM by peptide, 37 °C, 60 minutes): markedly activated | fluorescence in kidneys, allograft compared to isograft mice (GzmB [2]): 3 fold | post-graft urine signals from allograft recipients versus pre-graft baseline [3]: significantly elevated as early as POD 5 | induction of neutralizing antibodies (Immunogenicity study): do not induce neutralizing antibodies | signal increase in skin allograft over skin isograft [4]: 4 fold | MAC formation (complement activation by a foreign surface) [5]: no elevation in MAC formation | time to full clearance of residual urinary fluorescence [6]: ≤ 2 days

AIEFD|SG
initial cleavage velocity by recombinant GzmB (murine Granzyme B; library of 13 candidate substrates conjugated to IONPs, n = 4): highest initial cleavage velocity

kGGsIEFDSGGGs{PRA}c [activatable probe]
probe activation in tissues, allograft versus isograft mice (GzmB [7]): significantly increased in allograft skin but statistically equivalent in all major organs

Reference: article PMC6452901 (Nature biomedical engineering, 2019)
